Assay results published in ChEMBL document CHEMBL2331506, “Design, synthesis, antiviral and cytostatic evaluation of novel isoxazolidine nucleotide analogues with a carbamoyl linker” (Bioorg Med Chem, 2013).
Activity calls are given as the source filed them. The rule behind the calls is not given here.

How the values were obtained:
MDCK = test: Cytotoxicity against dog MDCK cells assessed as alteration of cell morphology up to 100 uM by microscopic analysis; assay type: cell-based, Canis lupus familiaris
Procedure, shortened: (§1)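 Uninfected host-cell cultures were exposed to compound and examined by microscopy. Cytotoxicity was expressed as the minimum cytotoxic concentration (MCC) causing a microscopically detectable alteration of normal cell morphology.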

[1] = test system: Respiratory syncytial virus; test: Antiviral activity against Respiratory syncytial virus long infected in human HeLa cells assessed as reduction of virus-induced cytopathogenicity at 250 uM; assay type: functional, organism-based
Procedure, shortened: (§2)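 Confluent monolayers (HEL fibroblasts, Vero, or HeLa cells as listed) were infected with 100 CCID50 of virus in the presence of varying compound concentrations. Virus-induced cytopathicity or plaque formation was scored once cytopathicity was complete in untreated infected controls. EC50 was taken as the concentration reducing cytopathogenicity or plaque formation by 50%.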

[2] = test system: Mammalian orthoreovirus 1; test: Antiviral activity against Reovirus 1 infected in african green monkey Vero cells assessed as reduction of virus-induced cytopathogenicity at 250 uM; assay type: functional, organism-based; procedure, shortened: as §2
Feline coronavirus = test: Antiviral activity against Feline coronavirus infected in cat CRFK cells assessed as reduction of virus-induced cytopathogenicity at 250 uM; assay type: functional, organism-based
Coxsackievirus B4 = test: Antiviral activity against Coxsackievirus B4 infected in african green monkey Vero cells assessed as reduction of virus-induced cytopathogenicity at 250 uM; assay type: functional, organism-based; procedure, shortened: as §2
[3] = test system: Human immunodeficiency virus 1; test: Antiviral activity against Human immunodeficiency virus 1 3B infected in human CEM cells assessed as reduction of virus-induced giant cell formation at 250 uM after 4 to 5 days; assay type: functional, organism-based; conditions: CCRF-CEM
Procedure, shortened: (§3)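 CEM cells at 3 × 10^5 cells/mL were infected with HIV at 100 CCID50 per mL in the presence of compound dilutions. They were held 4–5 days at 37 °C in humidified CO2. Syncytium (giant cell) formation was scored microscopically, and EC50 was taken as the concentration inhibiting giant cell formation by 50%.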

Vero = test: Cytotoxicity against african green monkey Vero cells assessed as alteration of cell morphology up to 100 uM by microscopic analysis; assay type: cell-based; conditions: chlorocebus sabaeus; procedure, shortened: as §1
Human respirovirus 3 = test: Antiviral activity against Parainfluenza virus 3 infected in african green monkey Vero cells assessed as reduction of virus-induced cytopathogenicity at 250 uM; assay type: functional, organism-based; procedure, shortened: as §2
Human alphaherpesvirus 2 = test: Antiviral activity against Herpes simplex virus 2 G infected in human HEL cells assessed as reduction of virus-induced cytopathogenicity at 250 uM; assay type: functional, organism-based; conditions: strain G; procedure, shortened: as §2
HeLa = test: Cytotoxicity against human HeLa cells assessed as alteration of cell morphology up to 100 uM by microscopic analysis; assay type: cell-based; procedure, shortened: as §1
[4] = test system: Human immunodeficiency virus 2; test: Antiviral activity against Human immunodeficiency virus 2 ROD infected in human CEM cells assessed as reduction of virus-induced giant cell formation at 250 uM after 4 to 5 days; assay type: functional, organism-based; conditions: CCRF-CEM; procedure, shortened: as §3
Influenza B virus = test: Antiviral activity against Influenza B virus infected in dog MDCK cells assessed as reduction of virus-induced cytopathogenicity at 250 uM; assay type: functional, organism-based
Procedure, shortened: (§4)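 Confluent cell monolayers were infected with 100 CCID50 of virus while exposed to varying compound concentrations. Cytopathicity was scored once it was complete in untreated infected controls. EC50 was taken as the concentration that reduced virus-induced cytopathogenicity by 50%.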

HEL = test: Cytotoxicity against human HEL cells assessed as alteration of cell morphology up to 100 uM by microscopic analysis; assay type: cell-based; procedure, shortened: as §1
Influenza A virus [5] = test: Antiviral activity against Influenza A virus H1N1 infected in dog MDCK cells assessed as reduction of virus-induced cytopathogenicity at 250 uM; assay type: functional, organism-based; procedure, shortened: as §4
[6] = test system: Vesicular stomatitis virus; test: Antiviral activity against Vesicular stomatitis virus infected in human HeLa cells assessed as reduction of virus-induced cytopathogenicity at 250 uM; assay type: functional, organism-based; procedure, shortened: as §4
Felid alphaherpesvirus 1 = test: Antiviral activity against Feline herpes virus infected in cat CRFK cells assessed as reduction of virus-induced cytopathogenicity at 250 uM; assay type: functional, organism-based
Punta Toro virus = test: Antiviral activity against Punta Toro virus infected in african green monkey Vero cells assessed as reduction of virus-induced cytopathogenicity at 250 uM; assay type: functional, organism-based; procedure, shortened: as §2
Human alphaherpesvirus 1 [7] = test: Antiviral activity against thymidine kinase-deficient, ACV-resistant Herpes simplex virus 1 KOS infected in human HEL cells assessed as reduction of virus-induced cytopathogenicity at 250 uM; assay type: functional, organism-based; procedure, shortened: as §4
[8] = test system: Vesicular stomatitis virus; test: Antiviral activity against Vesicular stomatitis virus infected in human HEL cells assessed as reduction of virus-induced cytopathogenicity at 250 uM; assay type: functional, organism-based; procedure, shortened: as §4
Human alphaherpesvirus 1 [9] = test: Antiviral activity against Herpes simplex virus 1 KOS infected in human HEL cells assessed as reduction of virus-induced cytopathogenicity at 250 uM; assay type: functional, organism-based; procedure, shortened: as §2
[10] = Cytotoxicity against cat CRFK cells assessed as alteration of cell morphology up to 100 uM by microscopic analysis; assay type: cell-based, Felis catus; procedure, shortened: as §1
Influenza A virus [11] = test: Antiviral activity against Influenza A virus H3N2 infected in dog MDCK cells assessed as reduction of virus-induced cytopathogenicity at 250 uM; assay type: functional, organism-based; procedure, shortened: as §4
Sindbis virus = test: Antiviral activity against Sindbis virus infected in african green monkey Vero cells assessed as reduction of virus-induced cytopathogenicity at 250 uM; assay type: functional, organism-based; procedure, shortened: as §2

| Compound | Activity (MDCK) | inhibition [1] | inhibition [2] | inhibition (Feline coronavirus) | inhibition (Coxsackievirus B4) | inhibition [3] | Activity (Vero) | inhibition (Human respirovirus 3) | inhibition (Human alphaherpesvirus 2) | Activity (HeLa) | inhibition [4] | inhibition (Influenza B virus) | Activity (HEL) | inhibition (Influenza A virus [5]) | inhibition [6] | inhibition (Felid alphaherpesvirus 1) | inhibition (Punta Toro virus) | inhibition (Human alphaherpesvirus 1 [7]) | inhibition [8] | inhibition (Human alphaherpesvirus 1 [9]) | further results |
| --- | --- | --- | --- | --- | --- | --- | --- | --- | --- | --- | --- | --- | --- | --- | --- | --- | --- | --- | --- | --- | --- |
| CCOP(=O)(OCC)[C@@H]1C[C@H](C(=O)Nc2ccc(F)cc2)ON1C (mixture of isomers) | Non-toxic | inactive | inactive | inactive | inactive | inactive | Non-toxic | inactive | inactive | Non-toxic | inactive | inactive | Non-toxic | inactive | inactive | inactive | inactive | inactive | inactive | inactive | Activity [10]: Non-toxic; inhibition (Influenza A virus [11]): inactive; inhibition (Sindbis virus): inactive |
| CCOP(=O)(OCC)[C@H]1C[C@H](C(=O)Nc2ccc(F)cc2F)ON1C (mixture of isomers) | Non-toxic | inactive | inactive | inactive | inactive | inactive | Non-toxic | inactive | inactive | Non-toxic | inactive | inactive | Non-toxic | inactive | inactive | inactive | inactive | inactive | inactive | inactive | Activity [10]: Non-toxic; inhibition (Influenza A virus [11]): inactive; inhibition (Sindbis virus): inactive |
| CCOP(=O)(OCC)[C@@H]1C[C@H](C(=O)Nc2ccc(F)cc2F)ON1C (mixture of isomers) | Non-toxic | inactive | inactive | inactive | inactive | inactive | Non-toxic | inactive | inactive | Non-toxic | inactive | inactive | Non-toxic | inactive | inactive | inactive | inactive | inactive | inactive | inactive | Activity [10]: Non-toxic; inhibition (Influenza A virus [11]): inactive; inhibition (Sindbis virus): inactive |
| CCOP(=O)(OCC)[C@H]1C[C@H](C(=O)Nc2ccccc2Br)ON1C (mixture of isomers) | Non-toxic | inactive | inactive | inactive | inactive | inactive | Non-toxic | inactive | inactive | Non-toxic | inactive | inactive | Non-toxic | inactive | inactive | inactive | inactive | inactive | inactive | inactive | Activity [10]: Non-toxic; inhibition (Influenza A virus [11]): inactive; inhibition (Sindbis virus): inactive |
| CCOP(=O)(OCC)[C@@H]1C[C@H](C(=O)Nc2ccccc2Br)ON1C (mixture of isomers) | Non-toxic | inactive | inactive | inactive | inactive | inactive | Non-toxic | inactive | inactive | Non-toxic | inactive | inactive | Non-toxic | inactive | inactive | inactive | inactive | inactive | inactive | inactive | Activity [10]: Non-toxic; inhibition (Influenza A virus [11]): inactive; inhibition (Sindbis virus): inactive |
| CCOP(=O)(OCC)[C@@H]1C[C@H](C(=O)Nc2cccc(Br)c2)ON1C (mixture of isomers) | Non-toxic | inactive | inactive | inactive | inactive | inactive | Non-toxic | inactive | inactive | Non-toxic | inactive | inactive | Non-toxic | inactive | inactive | inactive | inactive | inactive | inactive | inactive | Activity [10]: Non-toxic; inhibition (Influenza A virus [11]): inactive; inhibition (Sindbis virus): inactive |
| CCOP(=O)(OCC)[C@@H]1C[C@H](C(=O)Nc2ccccc2[N+](=O)[O-])ON1C (mixture of isomers) | Non-toxic | inactive | inactive | inactive | inactive | inactive | Non-toxic | inactive | inactive | Non-toxic | inactive | inactive | Non-toxic | inactive | inactive | inactive | inactive | inactive | inactive | inactive | Activity [10]: Non-toxic; inhibition (Influenza A virus [11]): inactive; inhibition (Sindbis virus): inactive |
| CCOP(=O)(OCC)[C@@H]1C[C@@H](C(=O)Nc2ccccc2Cl)ON1C (racemic) | Non-toxic | inactive | inactive | inactive | inactive | inactive | Non-toxic | inactive | inactive | Non-toxic | inactive | inactive | Non-toxic | inactive | inactive | inactive | inactive | inactive | inactive | inactive | Activity [10]: Non-toxic; inhibition (Influenza A virus [11]): inactive; inhibition (Sindbis virus): inactive |
